The labels stand for the following.
B1: tRNA (parent)
chain: GUUCCGUUGGCGUAAUGGUAACGCGUCUCCCUCCUAAGGAGAAGACUGCGGGUUCGAGUCCCGUACGGAACG

This series covers variants of B1. The series is described as follows: yeast fitness, log relative to wild type (ln ratio); higher = fitter; tRNA-Arg(CCU), competitive growth, 37 C, 1 M NaCl. The procedure, abridged:
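Fitness is the natural log of each genotype's generations divided by the wild type's. Generations were derived as OD-scaled log2 output/input frequency from 125 bp paired-end Illumina counts, weighting replicates by inverse variance. Pools of the tRNA-Arg(CCU) variant library, on a HIS3 centromeric plasmid in BY4742 lacking the chromosomal gene, grew ~6.5 generations (~26.5 h) in SC-HIS 1M NaCl at 37 °C after 4 generations in SC-HIS at 30 °C.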
In the case of U2G G6U C27U C66A A69G A70G, the “yeast fitness (ln)” value is -0.145.

For the variant U2G G6U C27U C66A A69G A70U, the “yeast fitness (ln)” value is -0.0809. With U2G G6U A43C C46U C66U A69G A70G, the “yeast fitness (ln)” value is -0.267.

Turning to U2G G6U A43C C46U C66U A69G A70U, the “yeast fitness (ln)” value is -0.286. Turning to U2G G6U C27U A43C C46U A69G A70G C71U, the “yeast fitness (ln)” value is -0.33. Turning to U2G G6U C27U A43C C66U A69G C71U, the “yeast fitness (ln)” value is -0.645. On to U2G G6U C27U A43C C66U A69G A70U C71U, for which the “yeast fitness (ln)” value is -0.411. Regarding U2G G6U A43C C46U C66A A69G A70G, the “yeast fitness (ln)” value is -0.242.

Regarding U2G G6U A43C C46U C66A A69G A70U, the “yeast fitness (ln)” value is -0.0302. Then U2G G6U C27U C46U C66U A69G, with -0.258. For the variant U2G G6U C27U A43C C46U C66U A69G A70U C71U, the “yeast fitness (ln)” value was -0.507. The value for U2G G6U C46U C66U A70G C71U was -0.152; that for U2G G6U A43C C46U C66A A70U C71U was -0.135.

On to U2G G6U C27U A69G C71U, for which the “yeast fitness (ln)” value was -0.286. For the variant U2G G6U A43C C46U C66A A69G A70U C71U, the “yeast fitness (ln)” value is -0.313.

For the variant U2G G6U C27U A43C C66A A70G C71U, the “yeast fitness (ln)” value was -0.253. Then G6A A43C A69G A70G C71U, with -0.305; and G6A A43C C46U C71U, with -0.117. The value for U2G G6U C27U C46U C66U A70U C71U was -0.312; that for U2G G6U C27U C46U A69G A70U C71U was -0.387; that for U2G G6U A43C C66A A70G was -0.137.

On to U2G G6U A43C C66A A70U, for which the “yeast fitness (ln)” value was -0.0132. U2G G6U C27U A43C C66A: the “yeast fitness (ln)” value was -0.0341. The value for U2G G6U C27U A43C C66U was -0.298. For U2G G6U C46U A70U C71U, the “yeast fitness (ln)” value is -0.461.

For U2G G6U C27U A43C C46U C66U A69G C71U, the “yeast fitness (ln)” value was -0.375.

Take G6A: the “yeast fitness (ln)” value was -0.0301. The value for U2G G6U C27U A43C C46U C66A A69G A70G C71U was -0.279; that for U2G G6U A43C C66U A69G A70G was -0.323; that for U2G G6U A43C C66U A69G A70U was -0.379. Then U2G G6U C46U C66A, with -0.0648; and U2G G6U C46U C66U, with -0.131. Then U2G G6U C46U A69G A70G, with -0.109; and U2G G6U C46U A69G A70U, with -0.402; and U2G G6U A43C C46U A70G C71U, with -0.229.

With U2G G6U C27U C66U A69G, the “yeast fitness (ln)” value was -0.275. Regarding G6A A69G A70U C71U, the “yeast fitness (ln)” value was -0.315. Regarding G6A A70U, the “yeast fitness (ln)” value was -0.0535. Then G6A A70G, with -0.194. As to G6A A43C C66U A69G A70U C71U, the “yeast fitness (ln)” value is -0.295.

Regarding U2G G6U C27U A70G C71U, the “yeast fitness (ln)” value was -0.285. Then G6A A43C A70G C71U, with -0.283; and U2G G6U C66U, with -0.0894; and U2G G6U C66A, with -0.0885. Take U2G G6U A43C C46U C66A C71U: the “yeast fitness (ln)” value was -0.154.

In the case of U2G G6U A43C C66A A69G A70G C71U, the “yeast fitness (ln)” value was -0.315. On to G6A A43C C46U, for which the “yeast fitness (ln)” value was -0.143.

As for U2G G6U C27U C46U C66U A69G A70U C71U, the “yeast fitness (ln)” value is -0.336. The value for U2G G6U C27U C46U C66U was -0.147; that for U2G G6U C27U C46U C66A was -0.144. Take U2G G6U C27U C46U C66A A70U C71U: the “yeast fitness (ln)” value is -0.143. Then U2G G6U C71U, with -0.173; and U2G G6U C27U A43C C46U C66U A69G, with -0.317; and G6A A43C A70U C71U, with -0.266. The value for G6A A43C A69G A70U C71U was -0.429; that for U2G G6U C27U A43C C46U was -0.127. In the case of G6A A70G C71U, the “yeast fitness (ln)” value is -0.175. For the variant U2G G6U C27U A43C C66U A70U, the “yeast fitness (ln)” value was -0.219. For the variant U2G G6U C27U A43C C66U A70G, the “yeast fitness (ln)” value is -0.356. On to U2G G6U C27U A43C C66A A69G A70U C71U, for which the “yeast fitness (ln)” value is -0.382. Then G6A A43C C66U A69G, with -0.109; and U2G G6U C27U A43C C66U A69G A70G, with -0.39. Then U2G G6U C27U A43C C66U A69G A70U, with -0.466; and G6A C27U A43C A69G A70G, with -0.264; and G6A C27U A43C A69G A70U, with -0.345.

In the case of U2G G6U A70U C71U, the “yeast fitness (ln)” value is -0.109. Turning to G6A C27U A43C A70G, the “yeast fitness (ln)” value was -0.213. Then G6A C27U A43C A70U, with -0.263. Regarding G6A A43C C46U C66U A70U C71U, the “yeast fitness (ln)” value is -0.268. Regarding U2G G6U C46U A69G A70U C71U, the “yeast fitness (ln)” value is -0.311. As for U2G G6U C27U C46U C66A A69G C71U, the “yeast fitness (ln)” value was -0.293.

On to U2G G6U C27U A43C C66A A69G C71U, for which the “yeast fitness (ln)” value was -0.445. With G6A C27U A43C A69G A70U C71U, the “yeast fitness (ln)” value was -0.238. As for U2G G6U A43C C46U C66A, the “yeast fitness (ln)” value is -0.205. The value for U2G G6U A43C C46U C66U was -0.191; that for G6A A43C C66A A70U was -0.188. For G6A A43C C66A A70G, the “yeast fitness (ln)” value is -0.154. The value for U2G G6U C46U C66U A69G A70U was -0.264. For U2G G6U C46U C66U A69G A70G, the “yeast fitness (ln)” value is -0.162. On to U2G G6U C27U A43C A70G C71U, for which the “yeast fitness (ln)” value is -0.329.

Turning to U2G G6U C27U A43C A69G A70U, the “yeast fitness (ln)” value is -0.315. For U2G G6U C27U A43C A69G A70G, the “yeast fitness (ln)” value was -0.322.

On to U2G G6U C27U A43C C66U A69G A70G C71U, for which the “yeast fitness (ln)” value was -0.51. As to U2G G6U C27U C66U A70U C71U, the “yeast fitness (ln)” value was -0.343.
